Data set [1] has as its system HSV-1 strain K26 (GFP-expressing). Briefly: 3D bioprinted HSE, submerged model, apical HSV-1 infection, GFP signal. The format is cell-based. The note with it: for Emax: Human alphaherpesvirus 1, 48 h, read-out: submerged Max Inhibition (%); for submerged Curve Class: CRC class for HSV-1 inhibition. Summed up:
(§1)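 Skin equivalent: printed fibrin/gelatin/collagen dermis with tdTomato-labelled fibroblasts and 20,000 keratinocytes on a transwell. One day after keratinocyte seeding, GFP HSV-1 K26 (MOI 0.1) was added apically and test compound to the basal medium, and tissues fixed at 48 hpi. GFP and tdTomato total fluorescence were read from 4X z-stack maximum projections within a ~4 mm circular mask. Values were normalised to DMSO-infected and uninfected wells. Triplicate dose-response, curve-classed.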

For data set [2] the test system is unchanged. The data set can be described thus: 3D bioprinted HSE, ALI model, basolateral HSV-1 infection, GFP signal. Format: cell-based. The note with it: for Emax: Human alphaherpesvirus 1, 48 h, read-out: ALI Max Inhibition (%); for ALI Curve Class: CRC class for HSV-1 inhibition. Put shortly: (§2)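 Bioprinted dermal base (fibrinogen, gelatin, collagen I) on a transwell membrane, with 20,000 keratinocytes seeded on top and tdTomato-labelled fibroblasts. Four days after air-lift, GFP HSV-1 K26 (MOI 0.1, in cornification medium) and test compound were added basally, and tissues fixed at 48 hpi. Imaging: 4X z-stack maximum projection, edge mask and ≥14.8 µm object filter. GFP and tdTomato were normalised to infected DMSO and uninfected controls (tdTomato floor 0). Triplicate dose-response, curve-classed.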

For data set [3], the system named is tdTomato fibroblasts. The data set can be described thus: 3D bioprinted HSE, submerged model, tdTomato signal. Format: cell-based, human. The note with it: for CC50: read-out: submerged CC50, tdTomato fibroblasts, triplicate. Put shortly:
as §1

The subject of data set [4] is HSV-1 strain K26 (GFP-expressing). The format is cell-based. The note with it: 2D monoculture; for selectivity ratio: read-out: selectivity index in fibroblasts.
Data set [5] in a line: 3D bioprinted HSE, ALI model, tdTomato signal. The format is cell-based, human. The note with it: human. Summed up:
as §2

For data set [6], the system named is HSV-1 strain K26 (GFP-expressing). The format is cell-based. The note with it: 2D monoculture.
The nature of data set [7]: 3D bioprinted HSE, submerged model, tdTomato signal. The format is cell-based, human. The note with it: human. Put shortly:
as §1

The subject of data set [8] is primary keratinocytes. The data set can be described thus: 2D cytotoxicity in uninfected primary keratinocytes. The note with it: absence of viral infection. Format: cell-based, human.
Data set [9] relates to tdTomato fibroblasts. Briefly: 3D bioprinted HSE, ALI model, tdTomato signal. The format is cell-based, human. The note with it: read-out: ALI CC50; tdTomato fibroblasts, triplicate. Summed up:
as §2

The mark [10] stands for this setting: Human alphaherpesvirus 1, read-out: submerged IC50 (μM).
[11] abbreviates: Human alphaherpesvirus 1, read-out: ALI IC50 (μM).
The mark [12] stands for this setting: read-out: submerged IC50, triplicate, 48HPI.

Bounds are passed on as bounds.

For the compound `Nc1nc2c(ncn2COCCO)c(=O)[nH]1` [Acyclovir], the half-inhibitory concentration (IC50) (as a rule, the concentration that inhibits the measured activity by half) in data set [1] (submerged tissues, assay validation, fig. S5) was 0.36 µM; in data set [2] (Human alphaherpesvirus 1), less than 0.04 µM. Moreover, the “cytotoxic effects on the fibroblasts” value in [3] (submerged and ALI models, tdTomato signal) is listed as “minimal cytotoxic effects”.

`Cc1cccc(C)c1N(CC(=O)Nc1ccc(-c2ncon2)cc1)C(=O)C1CCS(=O)(=O)CC1` [Amenamevir]: the “selectivity index in fibroblasts” value in data set [4] is on record as more than 400. The Emax in [1] was 85.3%; in [2] it was 112%. Besides, the IC50 in data set [1] (setting [10]) was 0.27 µM; in data set [2] (setting [11]), 0.16 µM. Also, the cytotoxic concentration (CC50) at 48 h in data set [5] and in data set [7] was more than 10000 nM each time. Besides, the “selectivity index in keratinocytes” value in data set [6] is on record as more than 250.

In the case of `COc1ccc(-c2nc(N3CCOCC3)c3sc(CN(C)c4ncc(C(=O)NO)cn4)cc3n2)cn1` [Fimepinostat], the Emax in data set [1] worked out at 87.4%; in [2] it was 88.6%. The figures for the IC50 in data set [1] (setting [10]) and in data set [2] (setting [11]) were 1.48 µM and less than 0.04 µM, respectively. Further, the half-maximal cytotoxic concentration (CC50) at 48 h in data set [5] and in data set [7] was more than 10000 nM in each case. The “inhibition of viral GFP expression in keratinocytes” value in [6] is on record as “at least 50%”.

Regarding `Nc1ccn([C@@H]2O[C@H](CO)[C@@H](O)C2(F)F)c(=O)n1` [Gemcitabine], in data set [4], the selectivity ratio is more than 750. For the same compound, the Emax was found to be 99.8% in data set [1] and 102% in data set [2]. Moreover, the concentration for half-maximal inhibition (IC50) came to 0.19 µM in data set [1] (setting [10]) and 0.16 µM in data set [2] (setting [11]). Besides, the CC50 at 48 h in data set [5] and in [7] was more than 10000 nM throughout. In addition, in [8], the toxicity in keratinocytes result is “showed toxicity in keratinocytes”.

With `CC(C)c1cnn2c(NCc3ccccc3-n3cccn3)nc(OC3CCCNC3)nc12` (centres unmarked) [LDC4297], in data set [1] (triplicate), the “submerged Curve Class” value is −2.1. Moreover, the 50% inhibitory concentration (IC50) in data set [1] (setting [12]) was 0.68 µM; in data set [2] (read-out: ALI IC50, triplicate, 48HPI), 0.11 µM. Also, in data set [1] (triplicate, 48HPI), the “submerged Max Inhibition (%)” value stood at 94.82%. Moreover, the “ALI Curve Class” value in data set [2] (triplicate) was −1.1. Further, the “ALI Max Inhibition (%)” value in data set [2] (triplicate, 48HPI) was found to be 99.87%. Moreover, the CC50 in data set [9] and in data set [3] was more than 10000 nM throughout.

Consider `CC(=O)O[C@H]1C[C@H](O[C@H]2[C@@H](O)C[C@H](O[C@H]3[C@@H](O)C[C@H](O[C@H]4CC[C@@]5(C)[C@H](CC[C@@H]6[C@@H]5C[C@@H](O)[C@]5(C)[C@@H](C7=CC(=O)OC7)CC[C@]65O)C4)O[C@@H]3C)O[C@@H]2C)O[C@H](C)[C@H]1O[C@@H]1O[C@H](CO)[C@@H](O)[C@H](O)[C@H]1O` [Lanatoside C], for which, in [4], the selectivity ratio was more than 750. Further, the Emax is 107% in data set [1] and 99.5% in data set [2]. Besides, the IC50 was found to be 0.09 µM in data set [1] (setting [10]) and 0.08 µM in data set [2] (setting [11]). Further, the values for the 50% cytotoxic concentration (CC50) at 48 h in data set [5] and in [7] were more than 10000 nM and 2490 nM, respectively. Besides, the toxicity in keratinocytes entry in data set [8] is reported as “showed toxicity in keratinocytes”.

Consider `O=C(Nc1ccc([N+](=O)[O-])cc1Cl)c1cc(Cl)ccc1O` [Niclosamide], for which the Emax in [1] turned out to be 97.1%; in data set [2], 98.7%. Besides, the 50% inhibitory concentration (IC50) was 0.39 µM in data set [1] (setting [10]) and 0.11 µM in data set [2] (setting [11]). For the same compound, the CC50 at 48 h in data set [5] and in [7] was more than 10000 nM throughout.

Take `Cc1nc(N(C)C(=O)Cc2ccc(-c3ccccn3)cc2)sc1S(N)(=O)=O` [Pritelivir]: the “selectivity index in fibroblasts” value in [4] was more than 400. For the same compound, the Emax in data set [1] was determined as 94.6%; in data set [2], 102%. Besides, the values for the 50% inhibitory concentration (IC50) in [1] (setting [10]) and in data set [2] (setting [11]) were 0.5 µM and 0.21 µM, respectively. Further, the CC50 at 48 h in data set [5] and in data set [7] was more than 10000 nM throughout. The “selectivity index in keratinocytes” value in [6] is more than 250.

With `CC1(C)CC(=O)c2c(C(F)(F)F)nn(-c3ccc(C(N)=O)c(N[C@H]4CC[C@H](O)CC4)c3)c2C1` [SNX-2112], the Emax in [1] came to 102%; in [2], 107%. Moreover, the IC50 in data set [1] (setting [10]) is 0.05 µM; in data set [2] (setting [11]) it was less than 0.04 µM. In addition, the CC50 – broadly, the concentration giving 50% cytotoxicity – at 48 h in data set [5] is more than 10000 nM; in data set [7], 1140 nM. The toxicity in keratinocytes entry in data set [8] is reported as “showed toxicity in keratinocytes”.

As to `C=CC(=O)N1CC/C(=C\c2ccc(F)c([N+](=O)[O-])c2)C(=O)/C(=C/c2ccc(F)c([N+](=O)[O-])c2)C1` [VLX1570], the “submerged Curve Class” value in data set [1] (triplicate) is −2.5. Further, the IC50 worked out at 6.67 µM in data set [1] (setting [12]) and 0.16 µM in [2] (setting [11]). Moreover, the “submerged Max Inhibition (%)” value in [1] (triplicate, 48HPI) was determined as 55.49%. Moreover, in [2] (triplicate), the “ALI Curve Class” value was −1.1. The “ALI Max Inhibition (%)” value in data set [2] (triplicate, 48HPI) is 101.22%. In addition, the cytotoxic concentration (CC50) in [9] was more than 10000 nM; in [3], 8410 nM.

Take `O=C(/C=C\n1cnc(-c2cc(C(F)(F)F)cc(C(F)(F)F)c2)n1)NNc1ccccn1` [Verdinexor]: the results for the Emax in data set [1] and in data set [2] were 68.6% and 108%, respectively. Further, the IC50 in [1] (setting [10]) worked out at 0.48 µM; in data set [2] (setting [11]), 0.17 µM. In addition, the CC50 at 48 h in data set [5] and in data set [7] was more than 10000 nM each time. In addition, in [6], the “inhibition of viral GFP expression in keratinocytes” value is given as “at least 50%”.

As for Fluoroemetine, the cytotoxic concentration (CC50) in data set [9] and in [3] was more than 10000 nM throughout.
